Only some compounds are listed: those with a hit (about 1.5% of all), similar ones and a draw of the others.
CXCR6 block: CXCR6 receptor inhibitors, primary screen, cell-based, beta-arrestin, luminescence, CHO-K1 PathHunter, 1536-well; inhibition, % at 20 µM; actives 0.36% (n = 360,000); C-X-C chemokine receptor type 6 (Homo sapiens), O00574; AID 602244, 2012; in the data active = inhibition above about 34%, passing the limit was not always enough;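 note: antagonist mode with CXCL16 agonist at 10 nM final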
Target sequence (O00574 whole entry, looked up): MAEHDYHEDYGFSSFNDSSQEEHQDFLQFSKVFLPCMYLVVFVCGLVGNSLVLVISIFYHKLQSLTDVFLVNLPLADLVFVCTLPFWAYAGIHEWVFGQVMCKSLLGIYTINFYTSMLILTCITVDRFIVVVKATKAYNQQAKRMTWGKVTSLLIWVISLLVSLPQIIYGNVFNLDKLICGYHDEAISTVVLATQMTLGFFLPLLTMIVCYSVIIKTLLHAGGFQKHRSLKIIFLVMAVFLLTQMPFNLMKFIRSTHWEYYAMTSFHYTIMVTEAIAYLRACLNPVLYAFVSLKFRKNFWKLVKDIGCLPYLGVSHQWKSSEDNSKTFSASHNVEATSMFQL
CCR6 antag: CCR6 receptor antagonists, primary screen, cell-based, CHO-K1, luminescence, beta-arrestin, uHTS. C-C chemokine receptor type 6 (Homo sapiens), P51684. CHO-K1 CCR6 PathHunter beta-arrestin, CCL20-stimulated. inhibition, % at 20 µM. actives 0.49% (n = 340,000). AID 493098, 2011;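 active = compounds whose inhibition of the agonist-driven luminescence signal at 20 µM reaches about 50%, limit read from the data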;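 note: cells stimulated with CCL20 at 14 nM final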
APJ antag: antagonists of human apelin receptor APJ, primary screen, CHO-K1 cells, beta-arrestin complementation, luminescence; P35414; AID 2521, 2010; inhibition, % at 20 µM; actives 0.32% (n = 330,000);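 active = inhibition above about 40% at 20 µM, limit read from the data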;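 note: cells challenged with 10 nM apelin-13 agonist together with compound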
APJ ag: agonists of human apelin receptor APJ, primary screen, CHO-K1 cells, PathHunter beta-arrestin, luminescence; actives 0.11% (n = 330,000); 0% DMSO wells, 100% apelin; AID 2520, 2010; activation, % at 20 µM;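 active = activation more than six SD over the plate average, tested at 20 µM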
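Assay system: CHO-K1 APJ beta-arrestin complementation cell line / Compound: single test compound dose, 20 µM final, 1% DMSO / Times: overnight seeding, 90 min compound at 25 °C, 1 h detection / Technique: beta-gal luminescence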
EBI2 antag: EBI2 receptor antagonists, beta-arrestin recruitment, primary screen, cell-based, luminescence, 7a,25-OHC stimulation, uHTS. actives 0.81% (n = 360,000). 7a,25-OHC stimulated. G-protein coupled receptor 183 (Homo sapiens), P32249. inhibition, % at 5 µM; in the data active = inhibition above about 38%;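 note: enzyme fragment complementation signal reports receptor beta-arrestin coupling in cells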
EBI2 conf: EBI2 antagonist hit retest, beta-arrestin, confirmation, cell-based, single concentration, luminescence, 7a,25-OHC stimulation; shares compounds with EBI2 antag; 7a,25-OHC antagonism; inhibition, % at 5 µM; actives 29% (n = 2,400); AID 651997, 2013;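 active = inhibition of at least 50%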
EBI2 ag: EBI2 agonist activity of antagonist hits, confirmation, counter-screen for EBI2 antagonist project, cell-based, single concentration, agonist mode, luminescence; shares compounds with EBI2 antag; EBI2-expressing cells, 60 min; 0% vehicle, 100% 7α,25-dihydroxycholesterol control; activation, % at 5 µM; 2,400 tested, under 10 active; AID 652000, 2013;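 active = activation of at least 50%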
bGal cs: E. coli beta-galactosidase enzyme inhibition, confirmation, counter-screen for EBI2 antagonist project, biochemical, luminescence, single concentration | shares compounds with EBI2 antag | purified beta-galactosidase, luminescent Galacton Star, 15 min | inhibition, % at 5 µM | actives 1% (n = 2,400);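 active = replicate-average signal at least 3 plate SD below neutral wells, shown as high inhibition, flagging enzyme-inhibiting false positives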;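 note: higher means stronger loss of beta-gal luminescence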
Large screens that a line does not name were inactive (follow-up assays come after a bar, where shown).

COc1ccccc1N1CCN(C(=O)/C=C/c2ccc(C)cc2)CC1	EBI2 antag 93 | EBI2 conf 85 | EBI2 ag inactive | bGal cs inactive
Cc1cc2cc(CNC(=O)c3ccc(S(=O)(=O)N4CCCCC4)cc3)ccc2[nH]1	EBI2 antag 47.1 | EBI2 conf inactive | EBI2 ag inactive | bGal cs inactive
Cc1ccc(CNC(=O)C2=CCN(S(=O)(=O)c3ccc(C)cc3)CC2)cc1	EBI2 antag 66.2 (no result: CCR6 antag) | EBI2 conf inactive | EBI2 ag inactive | bGal cs inactive
COc1ccc(-c2oc3c(c2C(=O)OCCO)C(OCCO)CCC3)cc1 (stereo unspecified)	none (no result: CCR6 antag, APJ antag, APJ ag)
Cc1cc(C)cc(N2C(=O)c3nccnc3C2=O)c1	none
COc1ccc(C2=CC(=O)C[C@H](c3ccc(F)cc3)C2)cc1F	none
CCOC(=O)N1CCN(C(=O)c2ccccc2NC(=O)COc2ccccc2)CC1	none
COC(=O)C1CCN(C(=O)/C=C/c2ccc3c(c2)OCO3)CC1	EBI2 antag 57.4 | EBI2 conf inactive | EBI2 ag inactive | bGal cs inactive
C[C@@]12C(C[C@H](O)[C@@]34C[C@@H](CCC13)[C@@H](CO)C4=O)[C@](C)(C(=O)O)CC[C@@H]2O (stereo partly specified)	none (no result: CCR6 antag, APJ antag, APJ ag)
O=C(COc1ccc(Cl)cc1)N1CCN(c2ccc([N+](=O)[O-])c(N3CCOCC3)c2)CC1	EBI2 antag 85 | EBI2 conf 61 | EBI2 ag inactive | bGal cs inactive
OCc1cccc(-c2cnc3c(Nc4cccc(OC(F)(F)C(F)F)c4)nccn23)c1	EBI2 antag 51 (no result: CCR6 antag, APJ antag, APJ ag) | EBI2 conf 51 | EBI2 ag inactive | bGal cs inactive
NNC(=S)Nc1ccc(S(=O)(=O)N2CCCCC2)cc1	EBI2 antag 43.6 | EBI2 conf inactive | EBI2 ag inactive | bGal cs inactive
CCOc1ccc(S(=O)(=O)N2CCN(C(=O)c3cc4ccccc4o3)CC2)cc1	EBI2 antag 86 | EBI2 conf 56 | EBI2 ag inactive | bGal cs inactive
CCN(CC)C(=O)C1CCN(C(=O)c2oc3ccc(C)cc3c2C)CC1	EBI2 antag 79.5 | EBI2 conf 57.4 | EBI2 ag inactive | bGal cs inactive
O=C(/C=C1\C(=O)Nc2ccccc21)/C=C1\C(=O)Nc2ccccc21	EBI2 antag 40.8 (no result: APJ antag, APJ ag) | EBI2 conf inactive | EBI2 ag inactive | bGal cs inactive
Cc1ccc(/C=N/NC(=O)CSCc2ccc(Cl)cc2)cc1	EBI2 antag 62 | EBI2 conf inactive | EBI2 ag inactive | bGal cs inactive
COc1ccccc1/C=C/CN1CCC(n2nccc2NC(=O)C2CC2)CC1	none
COc1ccc(Br)cc1CN(C)C(C)C(=O)Nc1cc([N+](=O)[O-])ccc1OC (stereo unspecified)	EBI2 antag 40 | EBI2 conf inactive | EBI2 ag inactive | bGal cs inactive
O=C(c1ccc2ccccc2c1)N1CCN(S(=O)(=O)/C=C/c2ccccc2)CC1	EBI2 antag 90.0 | EBI2 conf 77.1 | EBI2 ag inactive | bGal cs inactive
Cc1ccc2oc(C(=O)N3CCC(O)(c4ccccc4)CC3)c(C)c2c1	EBI2 antag 84.3 | EBI2 conf 77.8 | EBI2 ag inactive | bGal cs inactive
C=CCOc1ccc(/C=C2\SC(N3CCCCC3)=NC2=O)cc1	EBI2 antag 57.0 | EBI2 conf inactive | EBI2 ag inactive | bGal cs inactive
COc1cc2nc(CN3CCN(C(c4ccccc4)c4ccccc4)CC3)[nH]c(=O)c2cc1OC	none (no result: CXCR6 block, CCR6 antag, EBI2 antag)
O=C(N/N=C/c1cc(Br)cc(Br)c1O)c1ccncc1	none (no result: CXCR6 block, EBI2 antag)
COc1cc(-c2nc(-c3ccccc3)c(-c3cccs3)[nH]2)cc(OC)c1OC	EBI2 antag 45 | EBI2 conf inactive | EBI2 ag inactive | bGal cs inactive
CC(C)C(=O)N1CCCCCCN1C(=O)C(C)C	none (no result: CCR6 antag, APJ antag, APJ ag)
COc1ccccc1C(=O)NCC(=O)N/N=C/c1cccc(Cl)c1	none
Cc1ccc(OCCNC(=O)CCNS(=O)(=O)c2ccc3ccccc3c2)cc1	EBI2 antag 47.5 | EBI2 conf inactive | EBI2 ag inactive | bGal cs inactive
CC1CCc2c(sc3ncnc(NCc4cccnc4)c23)C1 (stereo unspecified)	none
O=C(CCc1ccc(S(=O)(=O)N2CCOCC2)cc1)Nc1ccc(F)c(F)c1F	none
CC(C)(C)c1ccccc1NC(=O)CN1C(=O)NC2(CCCCCC2)C1=O	none
CN(c1ccccc1)S(=O)(=O)c1ccc(NC(=O)c2ccccc2)cc1	none
CC(=O)Nc1ccc(Nc2cc(C)nc3c(-c4ccc(Cl)cc4)c(C)nn23)cc1	EBI2 antag 45.7 | EBI2 conf inactive | EBI2 ag inactive | bGal cs inactive
Cc1ccc(C(=O)N2CCC3(CC2)Oc2ccc(F)cc2C(=O)C32CC(c3ccccc3)=NO2)s1 (stereo unspecified)	none
O=C1c2ccccc2C(=O)N1CCCCN(C(=O)c1cc2ccccc2oc1=O)c1ccc(F)cc1F	none
Cc1ccc(OCC(=O)NNC(=O)CSc2ncnc3sc(C)c(C)c23)cc1	EBI2 antag 66.4 | EBI2 conf inactive | EBI2 ag inactive | bGal cs inactive
O=C(c1cccs1)N(Cc1nc2sc3c(c2c(=O)[nH]1)CCCC3)C1CCCC1	none
CCOC(=O)C1=C(COC(=O)CCOc2cc(C)ccc2C)NC(=O)NC1C (stereo unspecified)	none
O=C(NCCOc1ccccc1)C(c1ccccc1)c1ccccc1	EBI2 antag 53 | EBI2 conf inactive | EBI2 ag inactive | bGal cs inactive
CCCCn1c(Nc2ccccc2)nc2ccccc21	none
